Holding throughout (type): functional
Test [1] deals with Mycobacterium tuberculosis. Briefly: Antimycobacterial activity against Mycobacterium tuberculosis H37Rv after 14 days by serial dilution technique. Conditions: 336 h. The procedure, abridged:
(§1)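 H37Rv kept on L–J medium at 37 °C. Inoculum made by homogenizing growth with glass beads in Tween-albumin Middlebrook 7H9, letting large particles settle, and adjusting the supernatant to 3 ×10⁸ CFU by McFarland standard, with CFU/mL checked by plating. 0.1 mL went onto L–J slants with Gruft supplement holding serially diluted compound. Incubated 37 °C, read at 14, 21, 30 days. MIC was the lowest concentration with clear tubes; triplicate.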

For test [2], the system named is Mycobacterium tuberculosis. Briefly: Antimycobacterial activity against Mycobacterium tuberculosis H37Rv after 30 days by serial dilution technique. The procedure, abridged:
as §1

For test [3], the system named is Mycobacterium tuberculosis. Briefly: Antimycobacterial activity against Mycobacterium tuberculosis H37Rv after 21 days by serial dilution technique. Conditions: 504 h. The procedure, abridged:
as §1

SMILES strings stand for the structures. ≈ marks a conversion by molar mass, not a printed value.

One may read the MIC as the smallest concentration in the dilution series that meets the test's criterion for growth inhibition. A lower MIC goes with a more susceptible organism.

Regarding `CCOC(=O)C1=C(Nc2ccccc2F)N=CN2CCN=C12`, the MIC in test [1] amounted to 5 µg/mL (≈ 16.5 µM); in test [2] it was 50 µg/mL (≈ 165 µM); in test [3], 5 µg/mL (≈ 16.5 µM).
For the compound `CCOC(=O)C1=C(Nc2cccc(C(F)(F)F)c2)N=CN2CCN=C12`, the figures for the MIC in test [1], in test [2] and in test [3] were 100 µg/mL (≈ 284 µM), greater than 200 µg/mL and 100 µg/mL (≈ 284 µM), respectively.
For `CCOC(=O)C1=C(Nc2ccccc2C)N=C(c2ccccc2)N2CCN=C12`, the MIC in test [1] was 100 µg/mL (≈ 267 µM); in test [2] it was greater than 200 µg/mL; in test [3], 100 µg/mL (≈ 267 µM).
`CCOC(=O)C1=C(Nc2ccc(C)cc2)N=CN2CCN=C12`: the MIC in test [1] was 5 µg/mL (≈ 16.8 µM); in test [2] it was 50 µg/mL (≈ 168 µM); in test [3] it was 5 µg/mL (≈ 16.8 µM).
Consider `CCOC(=O)C1=C(Nc2ccc(Br)cc2)N=CN2CCN=C12`, for which the MIC in test [1] amounted to 50 µg/mL (≈ 138 µM); in test [2] it was 100 µg/mL (≈ 275 µM); in test [3] it was 50 µg/mL (≈ 138 µM).
Turning to `CCOC(=O)C1=C(Nc2ccc(Br)cc2)N=C(c2ccccc2)N2CCN=C12`, the MIC in test [1] was 100 µg/mL (≈ 228 µM); in test [2], greater than 200 µg/mL; in test [3], 100 µg/mL (≈ 228 µM).
As to `CCOC(=O)C1=C(Nc2ccccc2)N=CN2CCN=C12`, the MIC in test [1] was 20 µg/mL (≈ 70.3 µM); in test [2], 50 µg/mL (≈ 176 µM); in test [3], 20 µg/mL (≈ 70.3 µM).
On to `CCOC(=O)C1=C(Nc2ccccc2)N=C(c2ccccc2)N2CCN=C12`, for which the MIC in test [1] is 50 µg/mL (≈ 139 µM); in test [2], 100 µg/mL (≈ 277 µM); in test [3], 50 µg/mL (≈ 139 µM).
In the case of `CCOC(=O)C1=C(Nc2ccccc2C)N=CN2CCN=C12`, the MIC in test [1], in test [2] and in test [3] was greater than 200 µg/mL throughout.
Consider `CCOC(=O)C1=C(Nc2ccc(F)cc2)N=C(c2ccccc2)N2CCN=C12`, for which the figures for the MIC in test [1], in test [2] and in test [3] were 5 µg/mL (≈ 13.2 µM), 20 µg/mL (≈ 52.9 µM) and 5 µg/mL (≈ 13.2 µM), respectively.
On to `CCOC(=O)C1=C(Nc2ccc(F)cc2)N=CN2CCN=C12`, for which the MIC in test [1] worked out at 5 µg/mL (≈ 16.5 µM); in test [2], 20 µg/mL (≈ 66.2 µM); in test [3], 5 µg/mL (≈ 16.5 µM).
For `CCOC(=O)C1=C(Nc2ccc(C)cc2)N=C(c2ccccc2)N2CCN=C12`, the MIC is 100 µg/mL (≈ 267 µM) in test [1], greater than 200 µg/mL in test [2] and 100 µg/mL (≈ 267 µM) in test [3].
Regarding `CCOC(=O)C1=C(NC)N=CN2CCN=C12`, the MIC in test [1], in test [2] and in test [3] was greater than 200 µg/mL each time.
`CCOC(=O)C1=C(Nc2ccc(Cl)cc2)N=C(c2ccccc2)N2CCN=C12`: the MIC in test [1] is 20 µg/mL (≈ 50.7 µM); in test [2], 50 µg/mL (≈ 127 µM); in test [3], 20 µg/mL (≈ 50.7 µM).
As to `CCOC(=O)C1=C(Nc2ccccc2Cl)N=C(c2ccccc2)N2CCN=C12`, the MIC in test [1], in test [2] and in test [3] was greater than 200 µg/mL throughout.
Turning to `CCOC(=O)C1=C(Nc2ccccc2F)N=C(c2ccccc2)N2CCN=C12`, the MIC in test [1], in test [2] and in test [3] was greater than 200 µg/mL each time.
In the case of `CCOC(=O)C1=C(NCc2ccccc2)N=C(c2ccccc2)N2CCN=C12`, the MIC in test [1], in test [2] and in test [3] was greater than 200 µg/mL in each case.
As for `CCOC(=O)C1=C(Nc2cccc(Cl)c2)N=C(c2ccccc2)N2CCN=C12`, the MIC in test [1], in test [2] and in test [3] was greater than 200 µg/mL each time.
As for `CCOC(=O)C1=C(NC)N=C(c2ccccc2)N2CCN=C12`, the MIC in test [1], in test [2] and in test [3] was greater than 200 µg/mL in each case.
As for `NCC[C@H](O)C(=O)N[C@@H]1C[C@H](N)[C@@H](O[C@H]2O[C@H](CN)[C@@H](O)[C@H](O)[C@H]2O)[C@H](O)[C@H]1O[C@H]1O[C@H](CO)[C@@H](O)[C@H](N)[C@H]1O` [AMIKACIN], the minimal inhibitory concentration (MIC) in test [1], in test [2] and in test [3] was 2 µg/mL (≈ 3.42 µM) throughout.
For `CCOC(=O)C1=C(Nc2cccc(Cl)c2)N=CN2CCN=C12`, the MIC in test [1], in test [2] and in test [3] was greater than 200 µg/mL each time.
On to `CCNC1=C(C(=O)OCC)C2=NCCN2C(c2ccccc2)=N1`, for which the MIC in test [1], in test [2] and in test [3] was greater than 200 µg/mL in each case.
As to `CO[C@H]1/C=C/O[C@@]2(C)Oc3c(C)c(O)c4c(c3C2=O)C2=NC3(CCN(CC(C)C)CC3)NC2=C(NC(=O)/C(C)=C\C=C\[C@H](C)[C@H](O)[C@@H](C)[C@@H](O)[C@@H](C)[C@H](OC(C)=O)[C@@H]1C)C4=O` [RIFABUTIN], the MIC in test [1], in test [2] and in test [3] was 0.05 µg/mL (≈ 0.059 µM) each time.
`CCOC(=O)C1=C(Nc2ccccc2Cl)N=CN2CCN=C12`: the MIC in test [1], in test [2] and in test [3] was greater than 200 µg/mL in each case.
Regarding `CCNC1=C(C(=O)OCC)C2=NCCN2C=N1`, the MIC in test [1], in test [2] and in test [3] was greater than 200 µg/mL throughout.
For `CCOC(=O)C1=C(Nc2ccc(OC)cc2)N=C(c2ccccc2)N2CCN=C12`, the MIC in test [1] amounted to 5 µg/mL (≈ 12.8 µM); in test [2], 50 µg/mL (≈ 128 µM); in test [3], 5 µg/mL (≈ 12.8 µM).
For `CCOC(=O)C1=C(Nc2ccc(OC)cc2)N=CN2CCN=C12`, the MIC in test [1] turned out to be 2 µg/mL (≈ 6.36 µM); in test [2], 20 µg/mL (≈ 63.6 µM); in test [3], 2 µg/mL (≈ 6.36 µM).
Turning to `CCOC(=O)C1=C(Nc2ccccc2OC)N=CN2CCN=C12`, the MIC in test [1], in test [2] and in test [3] was greater than 200 µg/mL in each case.
For `CCOC(=O)C1=C(Nc2ccc(Cl)cc2)N=CN2CCN=C12`, the MIC in test [1] was found to be 5 µg/mL (≈ 15.7 µM); in test [2], 20 µg/mL (≈ 62.7 µM); in test [3], 5 µg/mL (≈ 15.7 µM).
For `CCOC(=O)C1=C(Nc2cccc(C)c2)N=CN2CCN=C12`, the MIC in test [1], in test [2] and in test [3] was greater than 200 µg/mL in each case.
For the compound `CCOC(=O)C1=C(Nc2ccccc2OC)N=C(c2ccccc2)N2CCN=C12`, the MIC in test [1], in test [2] and in test [3] was greater than 200 µg/mL each time.
Take `CCOC(=O)C1=C(NCc2ccccc2)N=CN2CCN=C12`: the results for the minimal inhibitory concentration (MIC) in test [1], in test [2] and in test [3] were 20 µg/mL (≈ 67 µM), 100 µg/mL (≈ 335 µM) and 20 µg/mL (≈ 67 µM), respectively.

The record behind these values is ChEMBL document CHEMBL1154153, “Design, synthesis and antimycobacterial activity of some novel imidazo[1,2-c]pyrimidines” (2009).
